According to ChEMBL document CHEMBL1156237, “Antiviral activity of benzimidazole derivatives. II. Antiviral activity of 2-phenylbenzimidazole derivatives” (Bioorg Med Chem, 2010):
Calls of active or inactive are those of the source. How the calls were made is not given here.

Key:
[1] = Cytotoxicity against human MT4 cells after 96 hrs by MTT assay; type: cell-based; conditions: MT4 cells
Outline: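 Exponentially growing MT-4 cells at 1 × 10^5 cells/mL in RPMI-1640 with 10% FCS, exposed to serial compound dilutions at 37 °C, 5% CO2. Viability by MTT after 96 h; CC50 is the concentration reducing viability of mock-infected cells by 50%.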

[2] = Cytotoxicity against MDBK cells after 48 to 96 hrs by MTT assay; type: cell-based, Bos taurus; conditions: cattle, MDBK cells
Outline: (§1)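 Cell seeding: MDBK at 6 × 10^5 cells/mL in MEM-E with 10% horse serum and 1 mM Na pyruvate; BHK at 1 × 10^6 cells/mL in MEM-E with 10% FBS. Serial compound dilutions, 37 °C, 5% CO2. Viability of mock-infected cells by MTT after 48–96 h; CC50 is the concentration reducing viability by 50%.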

[3] = Cytotoxicity against BHK cells after 48 to 96 hrs by MTT assay; type: cell-based, Mesocricetus auratus; conditions: hamster; outline: as §1
[4] = Cytotoxicity against african green monkey Vero cells; type: cell-based; conditions: chlorocebus sabaeus
Outline: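 Vero 76 monolayers exposed to serial compound dilutions, run in parallel on the same 24-well plates as the plaque-reduction assays. CC50 is the concentration reducing viability of mock-infected cells by 50%.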

[5] = test system: Human immunodeficiency virus 1; assay: Antiviral activity against HIV1 3B infected in human MT4 cells assessed as protection from virus-induced cytopathogenicity after 4 days by MTT method; type: functional, organism-based
Outline: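 MT-4 cells, 1 × 10^4/well in RPMI with or without serial compound dilutions, infected with HIV-1 IIIB, 100 CCID50 (m.o.i. 0.01). Protection from virus-induced cytopathogenicity read by MTT.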

[6] = test system: Vesicular stomatitis virus; assay: Antiviral activity against VSV Indiana lab infected in african green monkey Vero cells after 2 days by plaque reduction assay; type: functional, organism-based
[7] = test system: Bovine viral diarrhea virus 1; assay: Antiviral activity against Bovine viral diarrhea virus NADL infected in MDBK cells assessed as protection from virus-induced cytopathogenicity after 3 to 4 days by MTT method; type: functional, organism-based, Bovine viral diarrhea virus 1-NADL; conditions: Bovine viral diarrhea virus isolates and strains, MDBK
Outline: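 Cytopathogenicity protection assay. MDBK cells at 3 × 10^4/well, grown overnight to confluence. Infected with BVDV NADL at m.o.i. 0.01 in MEM-E with 0.5% inactivated FBS, 1 mM Na pyruvate and 1% kanamycin. Serial compound dilutions added after 1 h. After 3–4 days at 37 °C, viability read by MTT; EC50 is the concentration giving 50% protection.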

Yellow fever virus = assay: Antiviral activity against Yellow fever virus 17D infected in BHK cells assessed as protection from virus-induced cytopathogenicity after 3 to 4 days by MTT method; type: functional, organism-based
Coxsackievirus B2 = assay: Antiviral activity against Human coxsackievirus B2 Ohio-1 infected in african green monkey Vero cells after 3 days by plaque reduction assay; type: functional, organism-based, Coxsackievirus B2 (strain Ohio-1); conditions: Enterovirus B, Vero, 72 h
Outline: (§2)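 Plaque reduction assay. Vero 76 cells at 2 × 10^5/well, grown overnight to confluence in D-MEM with 10% FBS. Infected 2 h with 50–100 PFU/well, unadsorbed virus removed. Overlay of D-MEM with 1% inactivated FBS and 0.75% methylcellulose, with or without serial compound dilutions. Incubated at 37 °C for 3 days (HSV-1 KOS, CVB-2 Ohio-1) or 5 days (RSV A2). Fixed and stained with crystal violet in 50% ethanol; plaques counted; EC50 by linear regression.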

Poliovirus 1 = assay: Antiviral activity against Polio virus type1 Sabin strain Chat infected in african green monkey Vero cells after 2 days by plaque reduction assay; type: functional, organism-based, Human poliovirus 1 strain Sabin; conditions: Enterovirus C, 48 h
Human alphaherpesvirus 1 = assay: Antiviral activity against HSV1 KOS infected in african green monkey Vero cells after 3 days by plaque reduction assay; type: functional, organism-based; conditions: Human alphaherpesvirus 1, KOS, 72 h; outline: as §2
[8] = test system: Respiratory syncytial virus; assay: Antiviral activity against RSV A2 infected in african green monkey Vero cells after 5 days by plaque reduction assay; type: functional, organism-based; conditions: human respiratory syncytial virus, A2, Vero, 120 h; outline: as §2
Vaccinia virus = assay: Antiviral activity against Vaccinia virus Elstree-Lister infected in african green monkey Vero cells after 3 days by plaque reduction assay; type: functional, organism-based; conditions: Orthopoxvirus vaccinia, 72 h

Row | SMILES | CC50 at 96 h [1] [µM] | CC50 [2] [µM] | CC50 [3] [µM] | CC50 [4] [µM] | Activity [5] | Activity [6] | EC50 [7] [µM] | EC50 (Yellow fever virus) [µM] | EC50 (Coxsackievirus B2) [µM] | EC50 (Poliovirus 1) [µM] | EC50 (Human alphaherpesvirus 1) [µM] | EC50 [8] [µM] | EC50 (Vaccinia virus) [µM]
1 | O=[N+]([O-])c1ccc(-c2nc3cc(C(F)(F)F)ccc3n2C23CC4CC(CC(C4)C2)C3)cc1 | ≥ 100 | > 100 | > 100 | > 100 | inactive | inactive | > 100 | > 100 | > 100 | > 100 | > 100 | > 100 | > 100
2 | COc1ccc(-c2nc3cc(C(F)(F)F)ccc3[nH]2)c(OC)c1 | > 100 | > 100 | > 100 | > 100 | inactive | inactive | > 100 | > 100 | 32 | > 100 | > 100 | > 100 | > 100
3 | Oc1ccc(-c2nc3cc(Cl)c(Cl)cc3[nH]2)cc1 | 12 | 11 | 29 | 18 | inactive | inactive | > 11 | > 29 | > 18 | > 18 | > 18 | 7 | > 18
4 | COc1ccc(-c2nc3cc(C(C)=O)ccc3[nH]2)c(OC)c1 | > 100 | > 100 | > 100 | > 100 | inactive | inactive | 42 | > 100 | > 100 | > 100 | > 100 | > 100 | > 100
5 | COc1ccc(-c2nc3cc(Cl)c(Cl)cc3[nH]2)c([N+](=O)[O-])c1 | 2 | 28 | 80 | 80 | inactive | inactive | > 28 | > 80 | > 80 | > 80 | > 80 | > 80 | > 80
6 | Cn1c(-c2ccc([N+](=O)[O-])cc2)nc2cc(C(F)(F)F)ccc21 | ≥ 100 | > 100 | > 100 | > 100 | inactive | inactive | > 100 | > 100 | > 100 | > 100 | > 100 | > 100 | > 100
7 | COc1ccc(-c2nc3cc(C(F)(F)F)ccc3[nH]2)c([N+](=O)[O-])c1 | 85 | 55 | 100 | 20 | inactive | inactive | > 55 | > 100 | > 20 | > 20 | > 20 | > 20 | > 20
8 | COc1ccc(-c2nc3cc(Cl)c(Cl)cc3[nH]2)c(N)c1 | 3 | 6.5 | > 100 | 75 | inactive | inactive | > 6.5 | > 100 | > 75 | > 75 | > 75 | > 75 | > 75
9 | O=[N+]([O-])c1ccc(-c2nc3cc(C(F)(F)F)ccc3[nH]2)cc1 | 6 | 6 | 18 | 45 | inactive | inactive | > 6 | > 18 | 12 | > 45 | > 45 | > 45 | 4
10 | COc1cc(-c2nc3cc(C(F)(F)F)ccc3[nH]2)cc(OC)c1OC | 4 | 18 | 31 | 29 | inactive | inactive | > 18 | > 31 | 11 | > 29 | > 29 | > 29 | > 29
11 | O=[N+]([O-])c1ccccc1-c1nc2ccccc2[nH]1 | 60 | > 100 | > 100 | > 100 | inactive | inactive | > 100 | > 100 | > 100 | > 100 | > 100 | 40 | > 100
12 | O=[N+]([O-])c1ccc(-c2nc3cc(C(F)(F)F)ccc3[nH]2)c([N+](=O)[O-])c1 | 9 | 16 | 8 | 25 | inactive | inactive | > 16 | > 8 | 9 | > 25 | > 25 | > 25 | > 25
13 | Fc1ccc(-c2nc3cc(C(F)(F)F)ccc3[nH]2)cc1 | 22 | 19 | 25 | 60 | inactive | inactive | > 19 | > 25 | 13 | > 60 | > 60 | > 60 | 8
14 | COc1ccc(-c2nc3cc(C(F)(F)F)ccc3[nH]2)c(OC)c1OC | 93 | > 100 | 32 | 70 | inactive | inactive | > 100 | > 32 | 16 | 42 | > 70 | > 70 | > 70
15 | Fc1cccc(F)c1-c1nc2cc(C(F)(F)F)ccc2[nH]1 | 100 | ≥ 100 | ≥ 100 | 25 | inactive | inactive | > 100 | > 100 | > 25 | > 25 | > 25 | > 25 | > 25
16 | COc1ccc(-c2nc3cc(C(C)=O)ccc3[nH]2)c(OC)c1OC | > 100 | > 100 | > 100 | > 100 | inactive | inactive | > 100 | > 100 | > 100 | > 100 | 40 | > 100 | > 100
17 | Fc1cccc(F)c1-c1nc2cc(Cl)c(Cl)cc2[nH]1 | 17 | 43 | > 100 | > 100 | inactive | inactive | > 43 | > 100 | 30 | > 100 | > 100 | > 100 | > 100
18 | COc1ccc(-c2nc3cc([N+](=O)[O-])ccc3[nH]2)c(OC)c1OC | > 100 | > 100 | > 100 | > 100 | inactive | inactive | > 100 | > 100 | > 100 | > 100 | > 100 | > 100 | > 100
